This is a sample that favours compounds with a hit; in the whole collection about 0.85% have one here.
OXTR potentiator – human OXTR potentiation; P30559; CHO-OTR cells, Fluo-8 calcium fluorescence, potentiator mode; 0% = oxytocin EC15, 100% = EC100; activation, % at 3 µM; 320,000 compounds, 0.061% hits; AID 2445;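 active means activation above that plate's cutoff, the mean activation of tested compounds plus 3 SD, cut at about 6.6% in these data, passing the limit was not always enough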;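 further: 100% uses oxytocin at 75 nM as the full agonist control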
Target sequence (P30559 whole entry, looked up): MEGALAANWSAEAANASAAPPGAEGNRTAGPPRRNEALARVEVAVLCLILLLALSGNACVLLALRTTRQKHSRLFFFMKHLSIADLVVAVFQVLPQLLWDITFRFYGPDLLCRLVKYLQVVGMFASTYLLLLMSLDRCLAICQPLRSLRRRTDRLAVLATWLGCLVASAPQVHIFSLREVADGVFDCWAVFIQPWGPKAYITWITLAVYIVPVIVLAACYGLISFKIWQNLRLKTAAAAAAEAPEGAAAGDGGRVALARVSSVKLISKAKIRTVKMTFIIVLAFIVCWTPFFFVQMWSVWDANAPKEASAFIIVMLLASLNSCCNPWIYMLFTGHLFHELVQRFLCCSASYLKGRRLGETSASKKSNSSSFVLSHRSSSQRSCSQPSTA
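System: human OTR in CHO cells; Also added: sub-maximal oxytocin, roughly EC15; Timing: compound 6 min at room temperature before oxytocin, 100 s read; Technique: Fluo-8 intracellular calcium fluorescence, ex 470-495, em 515-575 nm; Controls: oxytocin EC15 low and EC100 high; Replication: singlicate.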
TRPML3 agonist – activates the human TRPML3 channel | Q8TDD5 | HEK293 TRPML3-YFP, Fluo-8 calcium fluorescence; 100% = the carbachol control signal | activation, % at 3 µM | 220,000 compounds, 0.29% hits;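 active means activation above its plate's cutoff, the mean activation of the plate's test wells plus 3 SD, cut at about 12% in these data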;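 further: 0% = DMSO only wells and 100% = carbachol wells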
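Material: TRPML3-YFP stable HEK293 cells | Dosing: One concentration, 3 µM nominal, 0.3% DMSO | Timing: 125 s total fluorescence read per well | Technique: Fluo-8 calcium dye fluorescence, ex 470-495, em 515-575 nm | Measure: Percent activation from peak-to-basal fluorescence ratio, scaled between DMSO and carbachol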
CRFR2-BP ag – agonists of human CRF-binding protein/CRF-R2 receptor complex | HEK293 CRF-R2/CRF-BP, calcium dye fluorescence (FLIPR); percent of saturating CRF peptide response | activation, % at 13.2 µM | 350,000 compounds, 0.46% hits | AID 588473;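 active means activation of at least 50%, plus an integration ratio under a set limit after plate pattern correction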;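 further: plate controls were neutral control wells without compound for no effect and CRF at EC100 for full effect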
TRPN1 ag – agonists of zebrafish TRPN1 channel; HEK293 zebrafish TRPN1-YFP, Fluo-8 calcium fluorescence; 100% = response to 87 µM carbachol; activation, % at 3 µM; 220,000 compounds, 0.18% hits; AID 1424;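 active means activation above its plate's cutoff, the mean activation of test wells on that plate plus 3 SD, cut at about 19% in these data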;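 further: 0% = DMSO alone and 100% = 87 µM carbachol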
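Material: zebrafish TRPN1-YFP in HEK293 cells. Doses: one dose of 3 µM, 0.3% DMSO. Incubation: dye 1 h 37 °C plus 30 min RT. Measured by: intracellular calcium fluorescence with Fluo-8.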
OXTR agonist – human OXTR agonism; P30559; CHO-OTR cells, Fluo-8 calcium fluorescence; normalized: DMSO 0%, oxytocin 100%; activation, % at 3 µM; 320,000 compounds, 0.32% hits;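 active means activation above the mean of all tested compounds plus 3 SD, cutoff set per screening run, cut at about 20% in these data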;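 further: peak over basal fluorescence ratio from a 100 s FLIPR kinetic read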
V1aR counter – counter-screen for oxytocin receptor agonists: human V1a receptor agonists. CHO-V1R cells, Fluo-8 calcium fluorescence, agonist mode; 0% DMSO, 100% 3 nM vasopressin. 320,000 compounds, 0.25% hits. P37288. activation, % at 3 µM;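 active means activation above the mean activation of all tested compounds plus 3 SD, per screening run, cut at about 20% in these data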;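 further: signal is peak over basal fluorescence ratio across a 100 second FLIPR read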
* = called active by the depositor; . = no result given.

SMILES | OXTR potentiator | TRPML3 agonist | CRFR2-BP ag | TRPN1 ag | OXTR agonist | V1aR counter
Cn1c(SCC(=O)Nc2ccc(C(=O)O)cc2)nc2scc(-c3ccccc3Cl)c2c1=O | 2 | . | 1 | . | 0 | 1
Cc1ccc(SC/C(O)=C(\C#N)c2nc3ccccc3s2)cc1 | -30 | 1 | 30 | 1 | 11 | 8
CC(C)C[C@H]1CNC(=S)N1CC1CCN(CCCC2CCCC2)CC1 | . | . | 0 | . | . | .
C/C(=C1/C(=O)N(c2ccc([N+](=O)[O-])cc2)N=C1c1ccccc1)N(C)C | -13 | 3 | . | 31* | 54* | 62*
COc1cc(NC(=O)NCCN2CCN(c3ccc(Cl)cc3)CC2)ccc1C | -20 | 1 | 2 | 0 | 22* | 35*
Cc1nnc(SCC(=O)c2cc(C)n(-c3ccc4c(c3)OCO4)c2C)s1 | -12 | 17* | 63* | 27* | 10 | 6
COc1ccc(Cl)cc1C(=O)NNC(=S)NC(=O)c1ccc(F)c(F)c1 | -19 | . | 142* | . | 9 | 9
Cc1ccc2nc(/C(C#N)=C\c3ccc(N4CCOCC4)o3)[nH]c2c1 | -18 | 2 | 7 | 4 | 43* | 30*
CCC(C)(C)C(=O)Nc1ncc(S(=O)(=O)c2ccc([N+](=O)[O-])cc2)s1 | -23 | 11 | 40 | 12 | 33* | 22*
COc1ccccc1CCNC(=O)CN1C(=O)c2ccccc2S1(=O)=O | -1 | . | 0 | . | -1 | -1
O=C1c2cccc3c(N4CCCCC4)ccc(c23)C(=O)N1c1ccccn1 | -30 | 6 | 16 | 7 | 42* | 40*
C#Cc1ccc(CN2CCC(Oc3ccc(C(=O)NCc4ccccn4)cc3)CC2)cc1 | 0 | . | -3 | . | 2 | 3
O=C1SCCC1NS(=O)(=O)c1ccc([N+](=O)[O-])cc1 (configuration not stated) | 26* | . | 2 | . | 1 | 2
Cc1ccc(C(=O)NNC(=S)NC(=O)c2ccc(Cl)cc2Cl)cc1 | -14 | 43* | 156* | 70* | 101* | 117*
O=C(CC1C(=O)NCCN1CC1CCCCC1)NCCc1ccc(F)cc1 (configuration not stated) | -12 | 0 | 0 | 1 | -1 | 0
CC(=O)c1c(C)c2c(n1CCN(C)C)CCCC2 | -18 | 1 | 62* | 2 | 0 | 1
O=C1S/C(=C/c2ccc(N3CCOCC3)o2)C(=O)N1Cc1c(F)cccc1Cl | -1 | 1 | 84* | -1 | 6 | 3
O=C(C[C@H]1C[C@H](C(=O)N2CCOCC2)[C@@]2(CCC3CCCC3)c3[nH]c4ccc(Cl)cc4c3CCN2C1=O)NCCN1CCOCC1 | . | . | 88* | . | . | .
O=C(CN1C(=O)C2C3CC(C(Br)C3Br)C2C1=O)N1CCOCC1 (configuration not stated) | -8 | 1 | 0 | 1 | 2 | 0
CCN1CCc2c(sc(NC(=O)c3ccc(S(=O)(=O)N(C)c4ccccc4)cc3)c2C(=O)NC)C1 | -2 | . | 162* | . | 9 | 11
Cc1cccc(-c2nnc(NC(=O)c3ccc(Cl)cc3)o2)c1 | -2 | 1 | 108* | 0 | 1 | 10
FC(F)(F)c1cccc(Cc2noc(CN3CCC(c4ccncc4)CC3)n2)c1 | -9 | 4 | -1 | 4 | 8 | 7
CCCCCn1nc(C)c(/C=N\NC(=O)c2cc(C)oc2C)c1C | -7 | 1 | 107* | 0 | -1 | -1
CC(C)N1CCc2c(sc(NC(=S)NC(=O)c3ccccc3)c2C#N)C1 | -11 | 9 | 55* | 10 | 6 | 10
CCOc1cccc(-c2c(C(=O)N/N=C(\C)c3cccs3)nnn2-c2nonc2N)c1 | -11 | . | 2 | . | 36* | 36*
SMILES | OXTR potentiator | TRPML3 agonist | CRFR2-BP ag | TRPN1 ag | OXTR agonist | V1aR counter
CN1C(=O)CSC1=Nc1cccc(Cl)c1 | 9 | . | 0 | . | -1 | 1
CNC(=O)Nc1cccc(C(F)(F)F)c1 | 2 | 0 | -1 | 2 | 2 | 1
Cc1nc(-c2ccccc2)sc1C1(C)CC(c2cccc(F)c2)=NO1 (configuration not stated) | 2 | . | 1 | . | 0 | 1
CCN1/C(=C\c2ccc3cc(C)ccc3[n+]2CC)Sc2cc(C)c(C)cc21 | . | 9 | 114* | 15 | . | .
CCOC(=O)C1CCCN(C2=NC(=O)/C(=C/c3ccc(N(C)C)cc3)S2)C1 (configuration not stated) | -23 | . | 69* | . | 35* | 34*
CC(Oc1ccc(F)cc1)C(=O)Nc1cc(S(=O)(=O)N2CCCCC2)ccc1N1CCOCC1 (configuration not stated) | -4 | . | 0 | . | -2 | 0
Cc1cccc(C)c1NC(=O)C(=O)NCCOc1ccc(Cl)cc1 | -22 | 1 | 12 | 4 | 22* | 19
CN1/C(=C\C=C2/SC(=S)NC2=O)C(C)(C)c2ccccc21 | -18 | 19* | 164* | 33* | 123* | 100*
N#Cc1ccc(OCC(=O)NCC2COc3ccccc3O2)cc1 (configuration not stated) | -8 | . | 0 | . | 0 | 0
O=C(O)c1ccc(-c2ccc(/C=N/Nc3ccc([N+](=O)[O-])cc3)o2)cc1 | -33 | 24* | 155* | 39* | 51* | 65*
CCOC(=O)/C(C#N)=C/N=c1ccc(C)cn1C | -5 | 1 | 0 | 0 | 0 | -1
CCCC(C)C(=O)Nc1ncc(S(=O)(=O)c2ccc([N+](=O)[O-])cc2)s1 (configuration not stated) | -12 | . | 43 | . | 22* | 46*
O=C(N/N=C(\c1ccccc1)c1cccnc1)c1cccc(F)c1 | 3 | . | -11 | . | -1 | 0
Cc1ccc(-n2nnnc2C(Cl)(Cl)c2nnnn2-c2ccc(C)cc2)cc1 | -8 | 2 | 72* | 0 | 3 | 4

Screening data from PubChem.
